Compound activity deposited in PubChem by Sanford-Burnham Center for Chemical Genomics.
NadD block: inhibitors of Staphylococcus aureus NadD. hit rate 0.78% among 360,000. inhibition, % at 20 µM. purified NadD enzyme, colorimetric absorbance read-out; in the data active = inhibition above about 26%
Scp1 inh: inhibitors of human Scp-1 phosphatase | Recombinant Scp1, phosphopeptide, malachite green phosphate absorbance | Q9GZU7 | AID 493091 | hit rate 0.88% among 340,000 | inhibition, % at 20 µM;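 active = inhibition above about 50% at 20 µM, limit read from the data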;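 also: plate controls were DMSO wells with enzyme for no effect and wells lacking enzyme for full effect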
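Test system: SCP-1 phosphatase catalytic domain, residues 76-261; measured by: colorimetric phosphate reagent with accelerator and stabiliser, absorbance at 630 nm; timing: enzyme reaction 45 min at room temperature, colour 5 min, stabilisation 30 min; also added: Phosphorylated 17-residue peptide substrate; compound dosing: one concentration, 20 µM, with 1.0% DMSO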
LMPTP inh: blocks human LMPTP phosphatase. recombinant LMPTP-A, OMFP fluorogenic substrate, fluorescence intensity. P24666. AID 651560. inhibition, % at 20 µM. hit rate 0.22% among 360,000;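 active = compounds that cut the enzyme signal by at least half of the control window in the single-dose screen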;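 also: plate controls were DMSO wells with enzyme plus substrate for no effect and substrate without enzyme for full effect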
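test system = LMPTP-A | amount = 0.625 nM LMPTP-A final | reagent = fluorogenic phosphatase substrate OMFP at 400 µM final | incubation = 50 min at room temperature | benchmarks = no-enzyme low control, uninhibited high control | medium = Bis-Tris pH 6.0, DTT, detergent | signal = fluorescence intensity of OMFP turnover product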
STEP inh: blocks human striatal-enriched tyrosine phosphatase; P54829; recombinant STEP, OMFP fluorogenic substrate, fluorescence; inhibition, % at 20 µM; hit rate 0.25% among 360,000; AID 588621;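 active = inhibition at 20 µM, scaled per plate between control wells, above about 37%, limit read from the data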;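 also: 0% = DMSO with enzyme and substrate and 100% = substrate only without enzyme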
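Material: STEP (striatal-enriched tyrosine phosphatase) enzyme, cell-free | Medium: 50 mM Bis-Tris pH 6.0 with 2.5 mM DTT and 0.005% Tween 20 | Read-out: Percent inhibition scaled to no-enzyme and uninhibited-enzyme controls, plate-pattern corrected | Signal: Fluorescence read at 480 nm ex / 540 nm em | Times: 20 min reaction, room temperature, in the dark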
SUMO1-SIM PPI: SUMO1-SIM interaction modulation; P63165; inhibition, % at 20 µM; SUMO1 binding to a labelled peptide, TR-FRET, 1 h; hit rate 0.33% among 360,000; in the data active = inhibition above about 37%
DNMT1 inh: inhibitors of human DNMT1; P26358; DNMT1 molecular beacon, Hinp1I cleavage, fluorescence; inhibition (reported as % activation of signal), % at 10 µM; hit rate 0.83% among 360,000; in the data active = inhibition above about 50%
Target sequence (P26358 504-1616 limits assumed): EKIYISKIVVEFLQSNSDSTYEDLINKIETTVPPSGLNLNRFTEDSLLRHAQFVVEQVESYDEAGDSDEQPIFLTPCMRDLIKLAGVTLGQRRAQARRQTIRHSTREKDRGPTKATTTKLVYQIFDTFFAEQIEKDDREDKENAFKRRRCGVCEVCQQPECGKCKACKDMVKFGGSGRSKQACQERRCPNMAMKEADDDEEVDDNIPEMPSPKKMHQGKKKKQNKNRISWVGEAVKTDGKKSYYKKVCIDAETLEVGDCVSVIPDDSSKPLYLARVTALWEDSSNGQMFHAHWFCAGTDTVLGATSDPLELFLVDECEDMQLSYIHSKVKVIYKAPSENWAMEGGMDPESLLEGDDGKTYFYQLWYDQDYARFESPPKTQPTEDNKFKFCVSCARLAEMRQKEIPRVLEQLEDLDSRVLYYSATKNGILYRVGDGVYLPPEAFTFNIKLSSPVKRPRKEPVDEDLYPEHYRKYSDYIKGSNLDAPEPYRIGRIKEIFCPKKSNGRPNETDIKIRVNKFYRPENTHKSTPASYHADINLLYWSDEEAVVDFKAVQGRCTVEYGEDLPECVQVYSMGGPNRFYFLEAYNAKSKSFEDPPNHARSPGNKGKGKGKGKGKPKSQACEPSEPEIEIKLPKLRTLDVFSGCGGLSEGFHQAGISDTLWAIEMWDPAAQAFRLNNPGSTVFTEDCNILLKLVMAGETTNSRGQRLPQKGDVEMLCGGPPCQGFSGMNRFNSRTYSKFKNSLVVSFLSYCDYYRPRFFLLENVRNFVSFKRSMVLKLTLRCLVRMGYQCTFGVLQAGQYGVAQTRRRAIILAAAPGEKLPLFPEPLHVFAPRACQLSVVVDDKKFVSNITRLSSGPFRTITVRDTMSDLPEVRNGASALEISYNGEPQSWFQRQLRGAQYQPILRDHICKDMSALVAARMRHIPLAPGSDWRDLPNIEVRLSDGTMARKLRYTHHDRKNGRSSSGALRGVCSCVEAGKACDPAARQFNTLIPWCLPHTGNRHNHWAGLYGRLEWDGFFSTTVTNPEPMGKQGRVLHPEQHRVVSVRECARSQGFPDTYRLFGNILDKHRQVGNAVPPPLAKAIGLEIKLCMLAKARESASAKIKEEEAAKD
Active calls of the source: *; / = not tested or not shown. An excerpt weighted towards active compounds, which were near 2.4% of everything screened.

SMILES | NadD block | Scp1 inh | LMPTP inh | STEP inh | SUMO1-SIM PPI | DNMT1 inh
COc1cccc2c1C(=O)c1c(O)c3c(c(O)c1C2=O)CC(O)(C(=O)CO)CC3OC1CC(N(C)C)C(O)C(C)O1 (stereo not given) | 33* | -3 | 8 | -26 | -44 | -265
CCC(CO)Oc1cc(NC(=O)c2cccc(OC)c2)c2ncn(C(C)C)c2c1 (stereo not given) | 2 | 1 | 0 | 4 | 61* | -25
CCCc1[nH]n(-c2nc3ccccc3s2)c(=O)c1C=NCC(C)C | 0 | 3 | 0 | 1 | -1 | -2
COc1cccc(NC(=O)COC(=O)CNC(=O)C2CCCCC2)c1 | 0 | -2 | -1 | -3 | 2 | -5
NCCCC[C@H]1NC(=O)[C@H](CCC(=O)O)NC(=O)c2cc([N+](=O)[O-])cc(I)c2OCC[C@@H](C(N)=O)NC1=O | / | 91* | / | / | / | /
Cc1ccc(NC(=O)CN2C(=O)S/C(=C\c3cc(C)n(-c4cccc(C(=O)O)c4)c3C)C2=O)cc1 | 15 | -10 | 1 | -1 | -12 | -11
COc1ccc(Cl)cc1NC(=O)c1nnn(CC(=O)Nc2cc(C)cc(C)c2)c1N | 10 | -5 | 1 | 10 | 14 | 37
Nc1ccc(C(=O)Nc2nc3ccccc3s2)cc1 | 0 | 60* | -1 | 0 | 2 | -4
COc1cc(-c2nc(-c3ccc(Br)o3)no2)cc(OC)c1OC | -4 | -7 | 1 | 3 | 53* | 45
CCc1c(C)nc2c(C#N)c(C)[nH]n2c1=O | -1 | -3 | 0 | -2 | 54* | 5
C=CCc1cccc2cc(C(=O)Nc3ccc(S(=O)(=O)Nc4nnc(CC)s4)cc3)c(=O)oc12 | 50* | 101* | 1 | 91* | 5 | 8
O=C(COC(=O)C1CC2C=CC1C2)NCc1ccc(F)cc1 (stereo not given) | 3 | -7 | -1 | 1 | 1 | -2
CCCN(C(=O)C1CCN(S(=O)(=O)c2ccc(OC)c(OC)c2)CC1)C1CCS(=O)(=O)C1 (stereo not given) | 3 | -3 | -1 | 4 | 9 | 1
COCc1cn(CC(C)n2c(=O)c3ccccc3n2Cc2cc(C(C)C)no2)nn1 (stereo not given) | / | / | -1 | / | -2 | /
COc1cc(/C=N/NC(=O)c2cccnc2)ccc1OCC(=O)Nc1ccccc1Cl | -6 | 12 | 4 | 19 | 86* | 35
COc1ccc(OCC(=O)OCC(=O)Nc2ccc3[nH]c(=O)[nH]c3c2)cc1 | 4 | -8 | -2 | -2 | 62* | 5
CCOc1ccc(CCN2C(=O)C(=O)N([C@@H](CC(C)C)CN3CCC[C@@H]3CN3C(=O)C(=O)NC[C@@H]3Cc3ccccc3)C[C@@H]2Cc2ccc(O)cc2)cc1 | 21 | 16 | 0 | -3 | 8 | 2
Cc1cc(C(=O)N/N=C/c2ccc(-c3cccc(Br)c3)o2)n[nH]1 | 5 | -5 | 0 | 2 | 4 | 28
Cc1ccc(-c2cc(C(=O)NCCCn3ccnc3)c3cc(Br)ccc3n2)o1 | 49* | -2 | 27 | 2 | -3 | -16
Cc1ccccc1C(=O)NN1C(=O)CSC1=S | 1 | 8 | 0 | -4 | 7 | 3
Clc1ccc(Cc2ccccn2)cc1 | -4 | -5 | 0 | -3 | -1 | 3
Cc1ccccc1C(=O)O/N=C(\N)c1cccc([N+](=O)[O-])c1 | -5 | -4 | -1 | 2 | -25 | 5
C=C(C)[C@H]1CC=C(C)/C(=N/NC(=O)CNc2ccccc2OC)C1 | -6 | -3 | 0 | 0 | -3 | -4
CCOc1ccc(CCNC(=O)CCS(=O)(=O)c2ccc(Br)cc2)cc1OCC | -1 | -10 | -1 | -1 | -2 | -4
O=C(NC1(O)C(=O)c2ccccc2C1=O)c1ccc(C(F)(F)F)cc1 | -3 | 3 | 4 | 2 | 7 | 61*
SMILES | NadD block | Scp1 inh | LMPTP inh | STEP inh | SUMO1-SIM PPI | DNMT1 inh
Cn1c(=O)n(Cc2ccccc2Cl)c2ccccc21 | -3 | 0 | 1 | 1 | 2 | -2
COc1ccc(C)cc1-n1nnnc1SC/C(O)=C(\C#N)c1nc2ccccc2[nH]1 | 6 | 5 | 0 | 0 | 1 | -23
CC(=Cc1ccccc1)C=C1SC(=S)N(CCCC(=O)Nc2ccc(C(=O)O)c(O)c2)C1=O | 19 | / | 45 | 6 | -1 | 71*
COc1ccccc1N(CC(=O)N1CCCCC1C)S(=O)(=O)c1ccc(Cl)cc1 (stereo not given) | 1 | / | -1 | -2 | 2 | 4
COc1ccc(Cl)cc1C(=O)Nc1cccc(-c2ccc3nncn3n2)c1 | -5 | 42 | 40 | 61* | 47* | 17
C/C(=N\Nc1ccc(C(=O)O)cc1)c1ccc(Br)cc1 | -5 | 52* | 3 | 30 | 1 | 43
CC1CC2=C(NC(=S)NC2c2cccc(F)c2)/C(=C/c2cccc(F)c2)C1 (stereo not given) | 30 | 0 | 0 | -1 | -1 | -1
CC1CCCN(CCCNC(=O)C2CC(=O)N(c3ccc(F)c(Cl)c3)C2)C1 (stereo not given) | 3 | -11 | -1 | -1 | 42* | -3
Cc1c(NC(=O)CN2C(=O)NC3(CCC(C)CC3)C2=O)c(=O)n(-c2ccccc2)n1C (stereo not given) | -3 | -3 | -1 | 2 | 3 | 3
O=C(CCN1C(=O)/C(=C/C=C/c2ccccc2)SC1=S)Nc1nccs1 | 41* | 9 | 0 | -2 | -4 | 4
C=CCCC(=O)Nc1nc(C)c(-c2csc(Nc3cc(OC)ccc3OC)n2)s1 | 22 | 4 | 1 | 1 | 0 | -29
COc1ccc(N)c2c1C(=O)c1ccccc1C2=O | 2 | -1 | 5 | 4 | -11 | -2
CCCCn1nnnc1C(c1cc2ccccc2o1)N1CCN(c2cc(C)nc3ccccc23)CC1 (stereo not given) | 13 | / | 78* | / | 2 | /
O=c1c(N=Nc2ccc(O)cc2)c(-c2ccccc2)[nH]n1-c1ccc([N+](=O)[O-])cc1 | 40* | -7 | 3 | 2 | -7 | -4
CN(C)N1C(N)=C(C#N)C(c2ccc(Cl)cc2)C2=C1CCCC2=O (stereo not given) | -2 | -9 | -1 | 1 | 4 | 1
Cc1ccc(S(=O)(=O)N(CC(=O)N=Nc2c(O)[nH]c3ccccc23)c2ccc(C)c(C)c2)cc1 | 32* | -5 | 3 | 0 | -8 | -11
